Reference: ChEMBL document CHEMBL1145518, “Potent immune-modulating and anticancer effects of NKT cell stimulatory glycolipids” (2007)
Activity calls are given as the source filed them. The rule behind the calls is not given here.

Assays:
[1] = Induction of IL10 secretion in human CD161+ CD3+ NKT cells at 10 ug/ml after 18 hrs relative to basal level; format: functional
Procedure, shortened: (§1)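 Human Vα24i NKT cell lines were expanded for 10 days on irradiated (3,000 rad) autologous immature DCs with 10 units/ml IL-2. The cells (1 × 10^5) were cocultured with 5 × 10^4 irradiated immature CD14+ DCs plus glycolipid at 10 μg/ml. Supernatants were collected at 18 h and read on a 22-plex Luminex bead panel. Triplicates, mean ± SD.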

NKT = experiment: Stimulation of cell expansion of human invariant CD161+/ Valpha24+/ CD56+/ CD3+ NKT cells by flow cytometry method; format: functional, cell-based
Procedure, shortened: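 CD56+ NK/NKT mixtures (2 × 10^6) were isolated from human leukopaks with anti-CD56 microbeads. They were cocultured with 4 × 10^5 autologous immature CD14+ DCs pulsed with glycolipid at 3 μg/ml, or with 0.3% DMSO, on day 2 for 18 h. Suspension cells were then transferred and kept in 100 units/ml IL-2 with fresh medium every 3 days. On day 9, CD161+/Vα24TCR+ cells were gated by flow cytometry and total Vα24i NKT cells counted. Triplicates, mean ± SD.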

[2] = Induction of IFN-gamma secretion in human CD161+ CD3+ NKT cells at 10 ug/ml after 18 hrs relative to basal level; format: functional; procedure, shortened: as §1
[3] = Induction of IL6 secretion in human CD161+ CD3+ NKT cells at 10 ug/ml after 18 hrs relative to basal level; format: functional; procedure, shortened: as §1
[4] = Induction of IL3 secretion in human CD161+ CD3+ NKT cells at 10 ug/ml after 18 hrs relative to basal level; format: functional; procedure, shortened: as §1
[5] = Induction of GM-CSF secretion in human CD161+ CD3+ NKT cells at 10 ug/ml after 18 hrs relative to basal level; format: functional; procedure, shortened: as §1
[6] = Induction of IL2 secretion in human CD161+ CD3+ NKT cells at 10 ug/ml after 18 hrs relative to basal level; format: functional; procedure, shortened: as §1
[7] = Induction of IL13 secretion in human CD161+ CD3+ NKT cells at 10 ug/ml after 18 hrs relative to basal level; format: functional; procedure, shortened: as §1
[8] = Induction of MIPalpha secretion in human CD161+ CD3+ NKT cells at 10 ug/ml after 18 hrs relative to basal level; format: functional; procedure, shortened: as §1
[9] = Induction of IL8 secretion in human CD161+ CD3+ NKT cells at 10 ug/ml after 18 hrs relative to basal level; format: functional; procedure, shortened: as §1
[10] = Induction of IL15 secretion in human CD161+ CD3+ NKT cells at 10 ug/ml after 18 hrs relative to basal level; format: functional; procedure, shortened: as §1
[11] = Induction of IL4 secretion in human CD161+ CD3+ NKT cells at 10 ug/ml after 18 hrs relative to basal level; format: functional; procedure, shortened: as §1
[12] = Induction of TNFalpha secretion in human CD161+ CD3+ NKT cells at 10 ug/ml after 18 hrs relative to basal level; format: functional; procedure, shortened: as §1
[13] = Induction of MCP1 secretion in human CD161+ CD3+ NKT cells at 10 ug/ml after 18 hrs relative to basal level; format: functional; procedure, shortened: as §1
[14] = Induction of RANTES secretion in human CD161+ CD3+ NKT cells at 10 ug/ml after 18 hrs relative to basal level; format: functional; procedure, shortened: as §1
[15] = Induction of IL12p70 secretion in human CD161+ CD3+ NKT cells at 10 ug/ml after 18 hrs relative to basal level; format: functional; procedure, shortened: as §1
[16] = Induction of IL12p40 secretion in human CD161+ CD3+ NKT cells at 10 ug/ml after 18 hrs relative to basal level; format: functional; procedure, shortened: as §1
TC1 = experiment: Antitumor activity in TC1 cells xenografted C57BL/6 mouse assessed as suppression of tumor growth at 2 ug, iv; format: functional, cell-based
Procedure, shortened: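 C57BL/6 mice (n = 5/group) were inoculated i.v. with TC-1 lung cancer cells. They were then treated i.v. with 2 μg glycolipid per mouse, or 100 μl of 1% DMSO, twice weekly for 4 weeks. Kaplan–Meier survival and body weight were followed, with tumor-free mice as an additional control.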

4T1 = experiment: Antitumor activity in mouse 4T1 cells xenografted BALB/c mouse assessed as suppression of tumor growth at 2 ug, iv; format: functional, cell-based
Procedure, shortened: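 BALB/c mice (n = 6) were inoculated s.c. with 4T1 breast cancer cells. From day 3 they were treated i.v. with glycolipid or vehicle twice weekly for 4 weeks. Tumor volume was recorded every 3 days for 1 month, and survival was monitored up to 54 days.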

Mus musculus [17] = experiment: Induction of IL6 secretion in BALB/c mouse serum at 2 ug, iv after 2 hrs relative to control; format: functional
Procedure, shortened: (§2)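 BALB/c mice received an i.v. injection of 100 μl of glycolipid diluted to 20 μg/ml in saline from DMSO stock, with 1% DMSO as vehicle. Serum cytokines/chemokines were measured at 2 and 18 h after injection.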

Mus musculus [18] = experiment: Induction of IL12p70 secretion in BALB/c mouse serum at 2 ug, iv after 18 hrs relative to control; format: functional; procedure, shortened: as §2
Mus musculus [19] = experiment: Induction of IFN-gamma secretion in BALB/c mouse serum at 2 ug, iv after 18 hrs relative to control; format: functional; procedure, shortened: as §2
Mus musculus [20] = experiment: Induction of IL2 secretion in BALB/c mouse serum at 2 ug, iv after 2 hrs relative to control; format: functional; procedure, shortened: as §2
Mus musculus [21] = experiment: Induction of RANTES secretion in BALB/c mouse serum at 2 ug, iv after 2 hrs relative to control; format: functional; procedure, shortened: as §2
Mus musculus [22] = experiment: Induction of IL13 secretion in BALB/c mouse serum at 2 ug, iv after 2 hrs relative to control; format: functional; procedure, shortened: as §2
Mus musculus [23] = experiment: Induction of IL3 secretion in BALB/c mouse serum at 2 ug, iv after 2 hrs relative to control; format: functional; procedure, shortened: as §2
Mus musculus [24] = experiment: Induction of IL4 secretion in BALB/c mouse serum at 2 ug, iv after 2 hrs relative to control; format: functional; procedure, shortened: as §2
Mus musculus [25] = experiment: Induction of IL12p40 secretion in BALB/c mouse serum at 2 ug, iv after 18 hrs relative to control; format: functional; procedure, shortened: as §2
Mus musculus [26] = experiment: Induction of MCP1 secretion in BALB/c mouse serum at 2 ug, iv after 2 hrs relative to control; format: functional; procedure, shortened: as §2
Mus musculus [27] = experiment: Induction of IL1-beta secretion in BALB/c mouse serum at 2 ug, iv after 18 hrs relative to control; format: functional; procedure, shortened: as §2
Mus musculus [28] = experiment: Induction of MIPbeta secretion in BALB/c mouse serum at 2 ug, iv after 2 hrs relative to control; format: functional; procedure, shortened: as §2
Mus musculus [29] = experiment: Induction of IL10 secretion in BALB/c mouse serum at 2 ug, iv after 18 hrs relative to control; format: functional; procedure, shortened: as §2
Mus musculus [30] = experiment: Induction of TNFalpha secretion in BALB/c mouse serum at 2 ug, iv after 18 hrs relative to control; format: functional; procedure, shortened: as §2
Mus musculus [31] = experiment: Induction of GM-CSF secretion in BALB/c mouse serum at 2 ug, iv after 2 hrs relative to control; format: functional; procedure, shortened: as §2
Mus musculus [32] = experiment: Induction of KC secretion in BALB/c mouse serum at 2 ug, iv after 2 hrs relative to control; format: functional; procedure, shortened: as §2
Mus musculus [33] = experiment: Activation of B cells in BALB/c mouse at 2 ug, iv after 72 hrs by flow cytometry; format: functional, organism-based

Compound | Activity [1] | Activity (NKT) | Activity [2] | Activity [3] | Activity [4] | Activity [5] | Activity [6] | Activity [7] | Activity [8] | Activity [9] | Activity [10] | Activity [11] | Activity [12] | Activity [13] | Activity [14] | Activity [15] | Activity [16] | Activity (TC1) | further results
CCCCCCCCCCCCCC[C@@H](O)[C@@H](O)[C@H](CO[C@H]1O[C@H](CO)[C@H](O)[C@H](O)[C@H]1O)NC(=O)CCc1ccc(CC(C)C)cc1 | 2.2 | Active | 1.9 | 2.1 | 1.9 | 3.8 | 1.3 | 1.4 | 2.8 | 5.5 | 2.2 | 2.2 | 1.9 | 0.9 | 1.3 | 1.8 | 1.8 | – | –
CCCCCCCCCCCCCC[C@@H](O)[C@@H](O)[C@H](CO[C@H]1O[C@H](CO)[C@H](O)[C@H](O)[C@H]1O)NC(=O)CCCCCCCCCc1ccccc1 | 1.4 | Active | 4.2 | 1.6 | 1.8 | 3.4 | 3.4 | 1.6 | 3.4 | 2.2 | 2.3 | 3.2 | 5.6 | 1.5 | 2.1 | 2.3 | 1.4 | Active | Activity (4T1): Active
CCCCCCCCCCCCCCC[C@@H](O)[C@H](CO[C@H]1O[C@H](C(=O)O)[C@H](O)[C@H](O)[C@H]1O)NC(=O)CCCCCCCCCCCCC | 1.7 | – | 2.4 | 2.3 | 1.7 | 2.9 | 1.3 | 2 | 3.5 | 2.3 | 2 | 2.9 | 5.5 | 1.7 | 2.4 | 1.7 | 1.9 | Active | Activity (Mus musculus [17]): 1.7; Activity (Mus musculus [18]): 1.2; Activity (Mus musculus [19]): 3.1; Activity (Mus musculus [20]): 17.2; Activity (Mus musculus [21]): 0.9; Activity (4T1): Active; Activity (Mus musculus [22]): 2.3; Activity (Mus musculus [23]): 2.8; Activity (Mus musculus [24]): 26.8; Activity (Mus musculus [25]): 1.9; Activity (Mus musculus [26]): 5.6; Activity (Mus musculus [27]): 2; Activity (Mus musculus [28]): 1.4; Activity (Mus musculus [29]): 1.1; Activity (Mus musculus [30]): 6; Activity (Mus musculus [31]): 4.9; Activity (Mus musculus [32]): 7.6
CCCCCCCCCCCCCC[C@@H](O)[C@@H](O)[C@H](CO[C@H]1O[C@H](CO)[C@H](O)[C@H](O)[C@H]1O)NC(=O)CCCCCc1ccccc1 | 2.4 | Active | 4.6 | 2.7 | 4.1 | 5.6 | 5.9 | 2.6 | 3 | 2.2 | 2.6 | 3 | 8.7 | 1.3 | 1.8 | 3.3 | 2.4 | Active | Activity (Mus musculus [33]): Active
CCCCCCCCCCCCCCCCCCCCCCCCCC(=O)N[C@@H](CO[C@@H]1O[C@H](CO)[C@H](O)[C@H](OS(=O)(=O)[O-])[C@H]1O)[C@H](O)[C@H](O)CCCCCCCCCCCCCC.[Na+] | 1.8 | – | 2.2 | 1.9 | 2.3 | 4.1 | 1.6 | 2.4 | 3.2 | 1.9 | 2.2 | 2.9 | 3.7 | 1.5 | 1.5 | 1.6 | 1.8 | – | –
CCCCCCCCCCCCCC[C@@H](O)[C@@H](O)[C@H](CO[C@H]1O[C@H](CO)[C@H](O)[C@H](O)[C@H]1O)NC(=O)CCc1ccc(C(F)(F)F)cc1 | 1.7 | – | 2.8 | 2.3 | 1.6 | 3.5 | 1.5 | 2.1 | 3.4 | 2.4 | 2.1 | 2.4 | 3.3 | 1.4 | 1.7 | 1.7 | 1.9 | – | –
CCCCCCCCCCCCCCCCCCCCCCCCCC(=O)N[C@@H](CS[C@H]1O[C@H](CO)[C@H](O)[C@H](O)[C@H]1O)[C@H](O)[C@H](O)CCCCCCCCCCCCCC | 0.6 | – | 1.3 | 1.5 | 1.1 | 1.6 | 1.2 | 1.6 | 1.5 | 1.9 | 1.8 | 2.1 | 2.5 | 1.4 | 1.5 | 1 | 1.7 | – | –
CCCCCCCCCCCCCC[C@@H](O)[C@@H](O)[C@H](CO[C@H]1O[C@H](CO)[C@H](O)[C@H](O)[C@H]1O)NC(=O)CCCc1ccccc1 | 1.3 | – | 2.1 | 1.6 | 1.8 | 2.8 | 1.4 | 1.6 | 3.2 | 1.6 | 2.2 | 1.9 | 3.3 | 1 | 1.5 | 1.2 | 1.4 | – | –
